Results from ChEMBL document CHEMBL2074309, “The drug transporter P-glycoprotein limits oral absorption and brain entry of HIV-1 protease inhibitors” (J Clin Invest, 1998).

Assays:
[1] = molecular target: T1, ATP-dependent translocase ABCB1 (Homo sapiens, UniProt P08183); assay: TP_TRANSPORTER: transepithelial transport (basal to apical) in MDR1-expressing LLC-PK1 cells; type: functional, cell-based; details: pig
Method in brief: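 L-MDR1 cells (LLC-PK1 expressing MDR1) plated at 4×10^5 cells/12-mm well on 3.0 µm polycarbonate Transwell filters, used day 4; resistance ≥200 Ω after blank correction. Serum-free Optimem; [14C]-drug 5 µM added to basal compartment, apical radioactivity sampled at 1, 2, 3, 4 h by scintillation, given as % of total added; parental LLC-PK1 run alongside; mean ± SE, ≥3 experiments.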

[2] = molecular target: ATP-dependent translocase ABCB1 (Mus musculus, UniProt P21447); assay: TP_TRANSPORTER: increase in brain concentration in mdr1a(-/-) mouse; type: functional, organism-based; details: in vivo
ATP-dependent translocase ABCB1 (Mus musculus, UniProt P21447), sequence (P21447 whole entry): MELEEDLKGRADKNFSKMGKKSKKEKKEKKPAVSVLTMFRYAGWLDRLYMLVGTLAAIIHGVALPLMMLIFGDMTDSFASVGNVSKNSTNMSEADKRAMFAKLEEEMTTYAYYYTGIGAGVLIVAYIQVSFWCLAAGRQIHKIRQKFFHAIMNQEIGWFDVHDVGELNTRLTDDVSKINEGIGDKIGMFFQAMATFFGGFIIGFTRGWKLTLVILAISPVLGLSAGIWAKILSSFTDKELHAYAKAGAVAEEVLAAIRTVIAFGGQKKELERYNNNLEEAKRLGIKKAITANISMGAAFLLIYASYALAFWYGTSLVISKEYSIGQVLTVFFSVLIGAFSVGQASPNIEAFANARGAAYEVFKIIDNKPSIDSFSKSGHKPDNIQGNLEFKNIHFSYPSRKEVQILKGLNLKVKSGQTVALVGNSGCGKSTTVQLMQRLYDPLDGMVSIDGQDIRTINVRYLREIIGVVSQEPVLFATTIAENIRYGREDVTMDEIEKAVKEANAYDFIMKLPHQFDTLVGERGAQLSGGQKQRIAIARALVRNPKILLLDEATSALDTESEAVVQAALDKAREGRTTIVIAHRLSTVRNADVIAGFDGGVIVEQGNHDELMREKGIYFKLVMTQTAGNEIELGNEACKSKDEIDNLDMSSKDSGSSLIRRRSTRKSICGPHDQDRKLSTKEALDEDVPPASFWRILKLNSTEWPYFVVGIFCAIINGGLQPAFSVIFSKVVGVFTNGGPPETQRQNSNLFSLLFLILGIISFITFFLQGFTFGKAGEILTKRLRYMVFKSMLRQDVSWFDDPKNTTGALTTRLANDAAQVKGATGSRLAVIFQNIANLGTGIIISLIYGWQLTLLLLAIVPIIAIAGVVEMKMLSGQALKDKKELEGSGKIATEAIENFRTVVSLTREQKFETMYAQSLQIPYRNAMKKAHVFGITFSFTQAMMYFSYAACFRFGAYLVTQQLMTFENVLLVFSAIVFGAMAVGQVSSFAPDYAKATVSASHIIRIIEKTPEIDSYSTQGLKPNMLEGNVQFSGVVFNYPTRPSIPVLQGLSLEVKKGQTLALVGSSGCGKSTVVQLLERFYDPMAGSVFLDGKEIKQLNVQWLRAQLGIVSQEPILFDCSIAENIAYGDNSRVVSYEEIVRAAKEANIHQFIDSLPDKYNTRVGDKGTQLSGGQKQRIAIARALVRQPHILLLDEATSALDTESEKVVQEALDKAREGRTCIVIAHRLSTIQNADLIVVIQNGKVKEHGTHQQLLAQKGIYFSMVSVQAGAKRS
Method in brief: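 Male mdr1a(-/-) (FVB/TacBR-[KO]mdr1aN7) and matched mdr1a(+/+) FVB/NTacBR mice, 6–12 wk, three per group. [14C]-drug (indinavir 1.5 mg/kg, nelfinavir 3 mg/kg, saquinavir 2 mg/kg) in ethanol/0.9% saline, given i.v. into tail vein over 10 min. At 4 h, isoflurane anesthesia, orbital exsanguination, brain homogenized in 4% BSA. Total radioactivity by scintillation; value is (-/-)/(+/+) ratio of brain levels.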

[3] = molecular target: T1, ATP-dependent translocase ABCB1; assay: TP_TRANSPORTER: inhibition of Saquinavir transepithelial transport (basal to apical) (Saquinavir: 5 uM, PSC-833: 1 uM) in Caco-2 cells; type: functional, cell-based; details: caco-2, 1 µM
Method in brief: (§1)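 Caco-2 monolayers on 0.4 µm polycarbonate Transwell filters, plated at 10^5 cells/12-mm well, used on day 4; wells with resistance ≥200 Ω (blank-corrected) used. […] Radioactivity reaching apical side sampled at 1, 2, 3, 4 h, expressed as % of added; mean ± SE, ≥3 experiments.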

[4] = molecular target: T1, ATP-dependent translocase ABCB1; assay: TP_TRANSPORTER: inhibition of Nelfinavir transepithelial transport (basal to apical) (Nrlfinavir: 5 uM, PSC-833: 1 uM) in Caco-2 cells; type: functional, cell-based; details: caco-2, 1 µM; method in brief: as §1
[5] = molecular target: T1, ATP-dependent translocase ABCB1; assay: TP_TRANSPORTER: inhibition of Indinavir transepithelial transport (basal to apical) (Indinavir: 5 uM, PSC-833: 1 uM) in Caco-2 cells; type: functional, cell-based; details: caco-2, 1 µM; method in brief: as §1

T1 sequence (P08183 whole entry): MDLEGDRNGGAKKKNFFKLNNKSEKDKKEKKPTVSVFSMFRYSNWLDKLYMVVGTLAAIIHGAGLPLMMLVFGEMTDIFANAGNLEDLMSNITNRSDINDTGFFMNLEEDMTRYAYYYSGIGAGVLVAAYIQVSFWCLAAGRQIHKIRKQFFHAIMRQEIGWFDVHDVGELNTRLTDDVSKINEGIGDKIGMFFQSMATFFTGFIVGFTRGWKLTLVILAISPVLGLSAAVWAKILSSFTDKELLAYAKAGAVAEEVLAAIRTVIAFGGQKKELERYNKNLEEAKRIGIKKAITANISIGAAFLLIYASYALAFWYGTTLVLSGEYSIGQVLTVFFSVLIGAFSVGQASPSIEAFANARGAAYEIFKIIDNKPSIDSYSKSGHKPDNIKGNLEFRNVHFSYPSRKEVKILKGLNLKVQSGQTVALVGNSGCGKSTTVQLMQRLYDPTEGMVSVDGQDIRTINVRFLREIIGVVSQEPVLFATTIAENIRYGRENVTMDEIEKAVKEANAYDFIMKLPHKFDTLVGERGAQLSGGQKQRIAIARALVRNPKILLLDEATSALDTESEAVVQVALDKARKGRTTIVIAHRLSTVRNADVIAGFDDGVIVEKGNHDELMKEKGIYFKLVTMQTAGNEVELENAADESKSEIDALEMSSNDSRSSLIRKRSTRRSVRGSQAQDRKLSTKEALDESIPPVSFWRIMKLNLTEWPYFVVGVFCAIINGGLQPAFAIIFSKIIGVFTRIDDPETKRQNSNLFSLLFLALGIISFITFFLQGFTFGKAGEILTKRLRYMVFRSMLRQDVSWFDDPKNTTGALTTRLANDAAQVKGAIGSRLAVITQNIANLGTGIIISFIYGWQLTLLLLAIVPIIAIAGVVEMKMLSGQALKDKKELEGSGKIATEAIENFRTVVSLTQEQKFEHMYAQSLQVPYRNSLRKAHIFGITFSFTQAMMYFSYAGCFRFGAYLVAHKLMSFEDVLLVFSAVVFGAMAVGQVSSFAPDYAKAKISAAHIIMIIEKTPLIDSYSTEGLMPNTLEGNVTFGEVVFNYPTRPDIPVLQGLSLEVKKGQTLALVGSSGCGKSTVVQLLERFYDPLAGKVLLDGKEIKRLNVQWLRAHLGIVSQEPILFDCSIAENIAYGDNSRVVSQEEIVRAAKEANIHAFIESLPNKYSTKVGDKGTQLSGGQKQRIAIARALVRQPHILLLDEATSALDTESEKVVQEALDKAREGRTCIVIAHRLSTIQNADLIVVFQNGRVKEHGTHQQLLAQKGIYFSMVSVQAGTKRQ

With `CC(C)(C)NC(=O)[C@@H]1CN(Cc2cccnc2)CCN1C[C@@H](O)C[C@@H](Cc1ccccc1)C(=O)N[C@H]1c2ccccc2C[C@H]1O.O` the Activity [1] was “substrate [+]” and the Activity [2] was “substrate [+]”.

`CC(C)(C)NC(=O)[C@@H]1C[C@@H]2CCCC[C@@H]2CN1C[C@@H](O)[C@H](Cc1ccccc1)NC(=O)[C@H](CC(N)=O)NC(=O)c1ccc2ccccc2n1` was tested, and the Activity [2] was “substrate [+]”.

`Cc1c(O)cccc1C(=O)N[C@@H](CSc1ccccc1)[C@H](O)CN1C[C@H]2CCCC[C@H]2C[C@H]1C(=O)NC(C)(C)C` was tested, and the Activity [1] was “substrate [+]” and the Activity [2] was “substrate [+]”.

For `C/C=C/C[C@@H](C)C(=O)[C@H]1C(=O)N[C@@H](C(C)C)C(=O)N(C)CC(=O)N(C)[C@@H](CC(C)C)C(=O)N[C@@H](C(C)C)C(=O)N(C)[C@@H](CC(C)C)C(=O)N[C@@H](C)C(=O)N[C@H](C)C(=O)N(C)[C@@H](CC(C)C)C(=O)N(C)[C@@H](CC(C)C)C(=O)N(C)[C@@H](C(C)C)C(=O)N1C` [VALSPODAR], the Activity [3] was “inhibitor [+]”, the Activity [4] was “inhibitor [+]” and the Activity [5] was “inhibitor [+]”.
